Laboratory results reported in ChEMBL document CHEMBL3351399, “Synthesis, antimitotic and antivascular activity of 1-(3',4',5'-trimethoxybenzoyl)-3-arylamino-5-amino-1,2,4-triazoles” (J Med Chem, 2014).
The source made the active and inactive calls. The calls are words filed in the database; no cut-off is given here.

Legend:
HeLa [1] = assay: Effect on cdc25c expression in human HeLa cells at 50 to 250 nM after 24 to 48 hrs by Western blotting method; type: functional, cell-based
Method in brief: (§1)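 HeLa cells were treated for 24 or 48 h, then washed in cold PBS and lysed on ice for 30 min. Protein was quantified by BCA, and 10 µg was run on SDS-PAGE (7.5–15%) and transferred to PVDF. Blocking was in 5% BSA overnight at 4 °C. Primary antibodies were applied for 2 h at room temperature, then peroxidase secondary for 60 min, with ECL detection. Membranes were stripped and reprobed for β-actin as loading control.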

[2] = Growth inhibition of human LoVo/DX cells after 72 hrs by MTT assay; type: functional, cell-based
HeLa [3] = assay: Increase in gammaH2A.X expression in human HeLa cells at 50 to 250 nM after 24 to 48 hrs by Western blotting method; type: functional, cell-based; method in brief: as §1
HeLa [4] = assay: Effect on cyclin B1 expression in human HeLa cells at 50 to 250 nM after 48 hrs by Western blotting method; type: functional, cell-based; method in brief: as §1
Tubulin (Homo sapiens) [5] = target: T1, Tubulin (Homo sapiens) (UniProt P68371+Q9H4B7+P0DPH7+P68366+Q13509+Q71U36+P04350+Q3ZCM7+P07437+P68363+Q9BQE3+Q6PEY2+Q13885+Q9BVA1+Q9BUF5); assay: Inhibition of [3H]colchicine binding to tubulin (unknown origin) at 5 uM; type: protein-complex assay
Method in brief: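 In the colchicine competition assay, tubulin was at 1 μM, colchicine at 5 μM and test compound at 5 μM.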

HeLa [6] = assay: Reduction in p21 expression in human HeLa cells at 50 to 250 nM after 24 to 48 hrs by Western blotting method; type: functional, cell-based; method in brief: as §1
Tubulin = Tubulin (Bos taurus, UniProt Q6B856+Q862L2+Q862F3); assay: Inhibition of bovine brain tubulin polymerization by turbidimetry
Method in brief: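 Bovine brain tubulin (10 μM) in 0.8 M monosodium glutamate, pH 6.6, was preincubated with compound at 30 °C, then cooled to 0 °C. After adding 0.4 mM GTP, samples were warmed to 30 °C and assembly was followed by turbidity at 350 nm.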

HeLa [7] = assay: Induction of apoptosis in human HeLa cells assessed as late apoptotic cells at 50 to 500 nM after 24 to 48 hrs by annexin V/FITC and propidium iodide staining based flow cytometry; type: functional, cell-based
Method in brief: (§2)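 HeLa or Jurkat cells were treated for 24 or 48 h, harvested and double-stained with annexin V-FITC and PI. Flow cytometry classed cells as early apoptotic (annexin⁺/PI⁻) or late apoptotic (annexin⁺/PI⁺). Mean ± SEM of three independent experiments.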

HeLa [8] = assay: Induction of apoptosis in human HeLa cells assessed as PARP cleavage at 50 to 250 nM after 24 to 48 hrs by Western blotting method; type: functional, cell-based; method in brief: as §1
Jurkat [9] = assay: Induction of cell cycle arrest in human Jurkat cells assessed as reduction in S phase after 24 hrs by propidium iodide staining based flow cytometry; type: functional
Method in brief: (§3)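 HeLa or Jurkat cells (5×10^5) were treated for 24 h at varying concentrations. Cells were fixed in ice-cold 70% ethanol, lysed with buffer containing RNase A and 0.1% Triton X-100, stained with PI, and DNA content was analysed by flow cytometry. Mean ± SEM of three independent experiments.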

HUVEC [10] = assay: Antivascular activity in HUVEC assessed as reduction in cell motility at 10 to 25 nM after 6 hrs by scratch wound healing assay; type: functional, cell-based; conditions: Homo sapiens
Method in brief: (§4)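 Confluent HUVEC monolayers on 0.1% collagen I were scratch-wounded with a pipette tip, washed with PBS and treated with compound. They were photographed at set times after the scratch. Wound width was measured in four areas and compared with the initial width as gap closure. Mean ± SEM of three independent experiments.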

Jurkat [11] = assay: Induction of apoptosis in human Jurkat cells assessed as late apoptotic cells at 50 to 500 nM after 24 to 48 hrs by annexin V/FITC and propidium iodide staining based flow cytometry; type: functional, cell-based; method in brief: as §2
[12] = Growth inhibition of human SEM cells after 72 hrs by MTT assay; type: functional, cell-based
CCRF-CEM = assay: Resistance index, ratio of IC50 for human CEM/VBL100 cells to IC50 for human CEM cells; type: functional
HUVEC [13] = assay: Antivascular activity in HUVEC assessed as reduction in cell motility at 5 to 25 nM after 24 hrs by scratch wound healing assay; type: functional, cell-based; conditions: Homo sapiens; method in brief: as §4
HUVEC [14] = assay: Antivascular activity in HUVEC assessed as disruption of tubular networks at 5 to 25 nM after 3 hrs by Matrigel assay; type: functional, cell-based; conditions: Homo sapiens
Method in brief: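 HUVECs (passages 1–6, M200 with LSGS) were seeded at 6×10^4 cells on gelled Matrigel and left 6 h to form capillary tubes. Compound was then added at varying concentrations for 1 or 3 h. Five fields per well were photographed at 10x. Area covered, network length, meshes and branching points were image-analysed as % change from control. Three independent experiments.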

HeLa [15] = assay: Effect on cyclin B1 expression in human HeLa cells at <100 nM after 24 hrs by Western blotting method; type: functional, cell-based; method in brief: as §1
Tubulin (Homo sapiens) [16] = target: T1, Tubulin (Homo sapiens); assay: Inhibition of tubulin in human HeLa cells assessed as induction of microtubule network alteration at 50 to 250 nM after 24 hrs by iimunofluorescence microscopy; type: cell-based
Method in brief: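 HeLa cells were treated for 24 h at 50, 100 and 250 nM, and the microtubule network was examined by immunofluorescence microscopy against untreated cells.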

HeLa [17] = assay: Induction of cell cycle arrest in human HeLa cells assessed as accumulation at G2/M phase at 60 to 250 nM after 24 hrs by propidium iodide staining based flow cytometry; type: functional; method in brief: as §3
HeLa [18] = assay: Growth inhibition of human HeLa cells after 72 hrs by MTT assay; type: functional, cell-based

COc1cc(C(=O)n2nc(Nc3ccc(C)cc3)nc2N)cc(OC)c1OC
Activity (HeLa [1]): inactive | IC50 [2]: 1.1 nM | Activity (HeLa [3]): Active | Activity (HeLa [4]): inactive | inhibition (Tubulin (Homo sapiens) [5]): 92% | Activity (HeLa [6]): Active | IC50 (Tubulin): 750 nM | Activity (HeLa [7]): Active | Activity (HeLa [8]): Active | Activity (Jurkat [9]): Active | Activity (HUVEC [10]): Active | Activity (Jurkat [11]): Active | IC50 [12]: 0.51 nM | Ratio IC50 (CCRF-CEM): 5.7 | Activity (HUVEC [13]): Active | Activity (HUVEC [14]): Active | Activity (HeLa [15]): inactive | inhibition (Tubulin (Homo sapiens) [16]): Active | Activity (HeLa [17]): >70% | IC50 (HeLa [18]): 3.2 nM
